From article PMC8453865 (Clinical Pharmacology in Drug Development, 2021)
“And” between values parts separate entries of the source, which are not always exact repeats. Equal entries are not always repeated.

Experiments:
CYP3A4/CYP1A2 = conditions: 14 patients, repeat-dose dabrafenib (HPMC capsules); cited from earlier work
CYP2C9 = conditions: 14 patients, repeat-dose dabrafenib (HPMC capsules); cited from earlier work
OATP1B1 = conditions: in vitro; cited from earlier work
OATP1B3 = conditions: in vitro; cited from earlier work
[1] = cited from earlier work
BCRP = conditions: in vitro; cited from earlier work
CYP3A4 [2] = conditions: in vitro, via activation of the pregnane X receptor and constitutive androstane receptor; cited from earlier work
CYP2B6 = conditions: in vitro, via activation of the pregnane X receptor and constitutive androstane receptor; cited from earlier work
[3] = Safety and tolerability in patients; type: in vivo, human; conditions: 16 patients, midazolam 3 mg
In short: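 Open-label, fixed-sequence study in patients with BRAF V600 mutation–positive tumours. CYP3A and OATP1B1/1B3 probe substrates (3 mg and 10 mg) were given together on day 1, then with the test compound (150 mg twice daily, days 8–23) on days 8 and 22, after an overnight fast of at least 8 h. Monitoring covered physical examination, vital signs, 12-lead ECG, haematology and clinical chemistry, and AEs graded by NCI CTCAE v4.03.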

CYP3A4 [4] = experiment: Effect of dabrafenib
[5] = human, plasma
OATP1B1/1B3 = experiment: Effect of dabrafenib; type: in vivo, human
[6] = cited from earlier work; remark: listed apart in the source
[7] = in vivo; cited from earlier work
[8] = initial administration of dabrafenib vs midazolam alone
[9] = repeat dabrafenib dosing 150 mg twice daily (steady state) vs rosuvastatin alone
[10] = clinical study, coadministration with gemfibrozil

CC(=O)C[C@H](c1ccccc1)c1c(O)c2ccccc2oc1=O [R‐warfarin]
decrease in single‐dose AUC (CYP3A4/CYP1A2): 33%

CC(=O)C[C@@H](c1ccccc1)c1c(O)c2ccccc2oc1=O [S‐warfarin]
decrease in single‐dose AUC (CYP2C9): 37%

CC(C)(C(=O)O)c1nc(-c2cccc(NS(=O)(=O)c3c(F)cccc3F)c2F)c(-c2ccnc(N)n2)s1 [carboxy‐dabrafenib]
inhibition of OATP1B1 (OATP1B1): inhibitors | inhibition of OATP1B3 (OATP1B3): inhibitors

CC(C)(C)c1nc(-c2cccc(NS(=O)(=O)c3c(F)cccc3F)c2F)c(-c2ccnc(N)n2)s1 [dabrafenib]
AUC HPMC/gelatin ([1]; dabrafenib HPMC capsules vs gelatin capsules): 1.8 fold | median terminal‐phase half‐life (t1/2) ([1]; single oral dose of dabrafenib): ≈ 8 hours | time of peak plasma concentrations after dosing ([1]; single oral dose of dabrafenib): approximately 2 hours | oral bioavailability ([1]; single oral dose relative to an intravenous microdose): 94.5% | inhibition of OATP1B1 (OATP1B1): inhibitors | inhibition of OATP1B3 (OATP1B3): inhibitors | inhibition of BCRP (BCRP): inhibitors | induction of CYP3A4 (CYP3A4 [2]): induces | induction of CYP2B6 (CYP2B6): induces

CC(C)c1nc(-c2cccc(NS(=O)(=O)c3c(F)cccc3F)c2F)c(-c2ccnc(N)n2)s1 [desmethyl‐dabrafenib]
inhibition of OATP1B1 (OATP1B1): inhibitors | inhibition of OATP1B3 (OATP1B3): inhibitors | inhibition of BCRP (BCRP): inhibitors

CC(C)(CO)c1nc(-c2cccc(NS(=O)(=O)c3c(F)cccc3F)c2F)c(-c2ccnc(N)n2)s1 [hydroxy‐dabrafenib]
terminal half‐life of metabolite ([1]; dabrafenib metabolites): 582 min | inhibition of OATP1B1 (OATP1B1): inhibitors | inhibition of OATP1B3 (OATP1B3): inhibitors

Cc1ncc2n1-c1ccc(Cl)cc1C(c1ccccc1F)=NC2 [midazolam]
grade 4 presyncope attributed to midazolam dosing [3]: 1 patient | change in midazolam AUC0‐∞ (CYP3A4 [4]; [8]): no change | decrease in midazolam Cmax (CYP3A4 [4]; [8]): 1% | effect of dabrafenib on midazolam tmax (CYP3A4 [4]; initial and repeat dabrafenib dosing vs midazolam alone): No effect | decrease in midazolam Cmax (CYP3A4 [4]; repeat dabrafenib dosing 150 mg twice daily (steady state) vs midazolam alone): 47% | Tmax [5]: 15 min

CC(C)c1nc(N(C)S(C)(=O)=O)nc(-c2ccc(F)cc2)c1/C=C/[C@@H](O)C[C@@H](O)CC(=O)O [rosuvastatin]
increase in rosuvastatin Cmax (OATP1B1/1B3; dabrafenib at initiation of dosing vs rosuvastatin alone): 1.9 fold | increase in rosuvastatin AUC0‐∞ (OATP1B1/1B3; [9]): 7% | increase in rosuvastatin Cmax (OATP1B1/1B3; [9]): 2.56 fold and 2.6 fold | rosuvastatin AUC change with gemfibrozil [6, 10]: 1.9 fold | rosuvastatin Cmax change with gemfibrozil [6, 10]: 2.21 fold | alteration in the PK parameters of rosuvastatin ([6]; healthy volunteer study, after 6 days of rifampin (inducer) dosing): no significant alteration | rosuvastatin AUC increase with tipranavir/ritonavir ([6]; tipranavir/ritonavir 500 mg/200 mg twice daily for 11 days): 26% | excreted unchanged in the feces [7]: 90%
